{"source": "ChEMBL document CHEMBL1148398", "about": "“Design, synthesis, and biological evaluation of thio-containing compounds with serum HDL-cholesterol-elevating properties” (2004)", "key": {"Cricetinae gen. sp. [1]": {"system": "Cricetinae gen. sp.", "experiment": "Effect of compound on lactic dehydrogenase (LDH) levels in 2nd group of cholesterol-fed male hamsters at 10 mg/kg/day after 14 days of treatment", "conditions": "Mesocricetus auratus"}, "Cricetinae gen. sp. [2]": {"system": "Cricetinae gen. sp.", "experiment": "Effect of compound on total plasma cholesterol levels in 1st group of cholesterol-fed male hamsters at 3 mg/kg/day after 14 days of treatment", "conditions": "Mesocricetus auratus"}, "Cricetinae gen. sp. [3]": {"system": "Cricetinae gen. sp.", "experiment": "Effect of compound on alkaline phosphatase (ALKP) levels in 3rd group of cholesterol-fed male hamsters at 30 mg/kg/day after 14 days of treatment", "conditions": "Mesocricetus auratus"}, "Cricetinae gen. sp. [4]": {"system": "Cricetinae gen. sp.", "experiment": "Effect of compound on high-density lipoprotein cholesterol levels in 2nd group of cholesterol-fed male hamsters at 10 mg/kg/day after 14 days of treatment", "format": "functional, organism-based"}, "Rattus norvegicus [5]": {"system": "Rattus norvegicus", "experiment": "Effect of compound on serum high-density lipoprotein cholesterol concentration in chow-fed male rats at a dose of 100 mg/kg/day", "format": "functional, organism-based", "method_in_brief": "(§1)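 Separate dose-response study in male Sprague–Dawley CD rats, 60–80 g, on chow. Oral gavage once daily for 4 days in 1.3% Tween 80 / 0.25% CMC; fasted overnight, bled 24 h after last dose. Apo-A1 by ELISA with rabbit anti-rat primary, alkaline phosphatase-conjugated anti-rabbit IgG and p-nitrophenyl phosphate substrate. HDL-C by FPLC fractionation. Mean ± SEM, six per group.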"}, "Rattus norvegicus [6]": {"system": "Rattus norvegicus", "experiment": "Effect of compound on triglyceride levels in 5th group of normal chow-fed male rats after a dose of 20 mg/kg/day", "format": "functional, organism-based", "method_in_brief": "(§2)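 Male Sprague–Dawley CD rats (60–80 g) on Purina 5001 chow with a reverse 12 h light/dark cycle. Dosed once daily by oral gavage for 4 days, suspended in 1.3% Tween 80 / 0.25% CMC. Fasted overnight and bled 24 h after the last dose. Serum TC and glycerol-blanked TG measured enzymatically; VLDL-C by FPLC fractionation with cholesterol assay. n=6, mean ± SEM.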"}, "Rattus norvegicus [7]": {"system": "Rattus norvegicus", "experiment": "Effect of compound on relative liver weight in 5th group of normal chow-fed male rats after a dose of 20 mg/kg/day", "format": "functional", "method_in_brief": "(§3)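 Chow-fed male Sprague–Dawley CD rats, 60–80 g, dosed by oral gavage once daily for 4 days in 1.3% Tween 80/0.25% CMC. Fasted overnight and sacrificed 24 h after the last dose. Liver weight expressed as % of body weight at termination. Six per group, mean ± SEM.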"}, "Cricetinae gen. sp. [8]": {"system": "Cricetinae gen. sp.", "experiment": "Effect of compound on high-density lipoprotein cholesterol levels in 4th group of cholesterol-fed male hamsters at 100 mg/kg/day after 14 days of treatment", "conditions": "Mesocricetus auratus"}, "[9]": {"experiment": "Effect on serum lipids in 7th group of normal chow-fed male rats after a dose of 100 mg/kg/day was evaluated as ratio of total plasma cholesterol levels to high-density lipoprotein cholesterol levels", "format": "functional", "method_in_brief": "(§4)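 Male Sprague–Dawley CD rats, 60–80 g, chow-fed, dosed by oral gavage daily for 4 days in 1.3% Tween 80/0.25% CMC. Fasted overnight, bled 24 h after the last dose. Serum total cholesterol by enzymatic reagent; HDL-C from cholesterol in FPLC fractions; TPC/HDL-C ratio calculated. Six per group, mean ± SEM.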"}, "Rattus norvegicus [10]": {"system": "Rattus norvegicus", "experiment": "Effect of compound on gain in body weight in 6th group of normal chow-fed male rats after a dose of 50 mg/kg/day", "format": "functional", "method_in_brief": "(§5)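 Male Sprague–Dawley CD rats (60–80 g) on standard chow under a reversed 12 h light/dark cycle. Compound was suspended in 1.3% Tween 80/0.25% CMC and given as a single daily oral gavage dose for 4 days. Rats were fasted overnight and killed 24 h after the last dose. Serum ALT, AST, ALKP and LDH were read on a clinical analyzer. Weight gain was start versus end weight. Mean ± SEM, n = 6.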"}, "Rattus norvegicus [11]": {"system": "Rattus norvegicus", "experiment": "Effect of compound on triglyceride levels in 4th group of normal chow-fed male rats after a dose of 10 mg/kg/day", "format": "functional, organism-based", "method_in_brief": "as §2"}, "Rattus norvegicus [12]": {"system": "Rattus norvegicus", "experiment": "Effect of compound on liver weight in 5th group of normal chow-fed male rats after a dose of 20 mg/kg/day", "format": "functional", "method_in_brief": "(§6)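 Male Sprague–Dawley CD rats, 60–80 g, on chow with a reverse 12 h light/dark cycle. Given one oral gavage dose daily for 4 days, suspended in 1.3% Tween 80/0.25% CMC. Fasted overnight and sacrificed 24 h after the last dose for blood and liver. Serum liver enzymes read on a clinical analyzer. Six per group, mean ± SEM.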"}, "Cricetinae gen. sp. [13]": {"system": "Cricetinae gen. sp.", "experiment": "Effect of compound on thyroxine levels in 4th group of cholesterol-fed male hamsters at 100 mg/kg/day after 14 days of treatment", "conditions": "Mesocricetus auratus"}, "Rattus norvegicus [14]": {"system": "Rattus norvegicus", "experiment": "Effect of compound on high-density lipoprotein cholesterol levels in 3rd group of normal chow-fed male rats after a dose of 5 mg/kg/day", "format": "functional, organism-based"}, "Rattus norvegicus [15]": {"system": "Rattus norvegicus", "experiment": "Percent change in triglycerides in hypercholesterolemic rats at a dose of 100 mg/kg/day for 8 days", "format": "functional"}, "Mesocricetus auratus": {"system": "Mesocricetus auratus", "experiment": "Effect of compound on gain in body weight in 4th group of cholesterol-fed male hamsters at 100 mg/kg/day after 14 days of treatment"}, "Rattus norvegicus [16]": {"system": "Rattus norvegicus", "experiment": "Percent change in triglycerides following oral administration of compound in normal chow-fed rats at 100 mg/kg/day for 4 days", "format": "functional", "method_in_brief": "(§7)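 Chow-fed male Sprague–Dawley CD rats, 60–80 g, gavaged 100 mg/kg/day for 4 days in 1.3% Tween 80/0.25% CMC. Fasted overnight, bled 24 h after the last dose. Total cholesterol and glycerol-blanked triglycerides read enzymatically; lipoproteins by FPLC with cholesterol per fraction. % change versus control; six per group, p < 0.05.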"}, "Cricetinae gen. sp. [17]": {"system": "Cricetinae gen. sp.", "experiment": "Effect of compound on high-density lipoprotein cholesterol levels in 1st group of cholesterol-fed male hamsters at 3 mg/kg/day after 14 days of treatment", "format": "functional, organism-based"}, "Rattus norvegicus [18]": {"system": "Rattus norvegicus", "experiment": "Effect of compound on serum high-density lipoprotein cholesterol concentration in chow-fed male rats at a dose of 10 mg/kg/day", "format": "functional, organism-based", "method_in_brief": "as §1"}, "Rattus norvegicus [19]": {"system": "Rattus norvegicus", "experiment": "Percent change in high-density lipoprotein cholesterol following oral administration of compound in normal chow-fed rats at 100 mg/kg/day for 4 days", "format": "functional", "method_in_brief": "as §7"}, "Rattus norvegicus [20]": {"system": "Rattus norvegicus", "experiment": "Effect of compound on serum apolipoprotein A1 concentration in chow-fed male rats at a dose of 50 mg/kg/day", "format": "functional, organism-based", "method_in_brief": "as §1"}, "Rattus norvegicus [21]": {"system": "Rattus norvegicus", "experiment": "Effect of compound on relative liver weight in 7th group of normal chow-fed male rats after a dose of 100 mg/kg/day", "format": "functional", "method_in_brief": "as §3"}, "Rattus norvegicus [22]": {"system": "Rattus norvegicus", "experiment": "Effect of compound on serum apolipoprotein A1 concentration in chow-fed male rats at a dose of 100 mg/kg/day", "format": "functional, organism-based", "method_in_brief": "as §1"}, "Rattus norvegicus [23]": {"system": "Rattus norvegicus", "experiment": "Effect of compound on lactic dehydrogenase (LDH) levels in 7th group of normal chow-fed male rats after a dose of 100 mg/kg/day", "format": "functional, organism-based", "method_in_brief": "as §6"}, "[24]": {"experiment": "Effect on serum lipids in 6th group of normal chow-fed male rats after a dose of 50 mg/kg/day was evaluated as ratio of total plasma cholesterol levels to high-density lipoprotein cholesterol levels", "format": "functional", "method_in_brief": "as §4"}, "Rattus norvegicus [25]": {"system": "Rattus norvegicus", "experiment": "Effect of compound on lactic dehydrogenase (LDH) levels in 2nd group of normal chow-fed male rats after a dose of 2 mg/kg/day", "format": "functional, organism-based", "method_in_brief": "as §5"}, "Rattus norvegicus [26]": {"system": "Rattus norvegicus", "experiment": "Effect of compound on aspartate aminotransferase (AST) levels in 3rd group of normal chow-fed male rats after a dose of 5 mg/kg/day", "format": "functional, organism-based", "method_in_brief": "as §5"}}}
{"smiles": "CCN1CC(=O)N(c2cc(Cl)ccc2C)C1=S", "values": [{"measurement": "Level", "setting": "Cricetinae gen. sp. [1]", "value": 1310, "unit": "U l-1"}, {"measurement": "Serum level", "setting": "Cricetinae gen. sp. [2]", "value": 429, "unit": "mg/dL"}, {"measurement": "Level", "setting": "Cricetinae gen. sp. [3]", "value": 136, "unit": "U l-1"}, {"measurement": "Serum level", "setting": "Cricetinae gen. sp. [4]", "value": 133, "unit": "mg/dL"}, {"measurement": "Serum level", "setting": "Rattus norvegicus [5]", "value": 104, "unit": "mg/dL"}, {"measurement": "Serum level", "setting": "Rattus norvegicus [6]", "value": 19, "unit": "mg/dL"}, {"measurement": "Relative liver weight", "setting": "Rattus norvegicus [7]", "value": 4.3, "unit": "%"}, {"measurement": "Serum level", "setting": "Cricetinae gen. sp. [8]", "value": 191, "unit": "mg/dL"}, {"measurement": "Ratio", "setting": "[9]", "value": 1.56}, {"measurement": "Body weight", "setting": "Rattus norvegicus [10]", "value": 27.5, "unit": "g"}, {"measurement": "Serum level", "setting": "Rattus norvegicus [11]", "value": 21, "unit": "mg/dL"}, {"measurement": "Liver weight", "setting": "Rattus norvegicus [12]", "value": 8.2, "unit": "g"}, {"measurement": "Serum level", "setting": "Cricetinae gen. sp. [13]", "value": 4.02, "unit": "µg/dL"}, {"measurement": "Serum level", "setting": "Rattus norvegicus [14]", "value": 45, "unit": "mg/dL"}, {"measurement": "Change", "setting": "Rattus norvegicus [15]", "value": -19, "unit": "%"}, {"measurement": "Body weight", "setting": "Mesocricetus auratus", "value": 9, "unit": "g"}, {"measurement": "Change", "setting": "Rattus norvegicus [16]", "value": -23.1, "unit": "%"}, {"measurement": "Serum level", "setting": "Cricetinae gen. sp. [17]", "value": 136, "unit": "mg/dL"}, {"measurement": "Serum level", "setting": "Rattus norvegicus [18]", "value": 73.1, "unit": "mg/dL"}, {"measurement": "Change", "setting": "Rattus norvegicus [19]", "value": 89.1, "unit": "%"}, {"measurement": "Serum level", "setting": "Rattus norvegicus [20]", "value": 88.8, "unit": "mg/dL"}, {"measurement": "Relative liver weight", "setting": "Rattus norvegicus [21]", "value": 4.5, "unit": "%"}, {"measurement": "Serum level", "setting": "Rattus norvegicus [22]", "value": 96.4, "unit": "mg/dL"}, {"measurement": "Level", "setting": "Rattus norvegicus [23]", "value": 681, "unit": "U l-1"}, {"measurement": "Ratio", "setting": "[24]", "value": 2.03}, {"measurement": "Level", "setting": "Rattus norvegicus [25]", "value": 692, "unit": "U l-1"}, {"measurement": "Level", "setting": "Rattus norvegicus [26]", "value": 216, "unit": "U l-1"}]}
